In ChEMBL document CHEMBL1157464, “1-[(3-Aryloxy-3-aryl)propyl]-1H-imidazoles, new imidazoles with potent activity against Candida albicans and dermatophytes. Synthesis, structure-activity relationship, and molecular modeling studies” (J Med Chem, 2008):
Values after ≈ are worked out from the molar mass of the structure shown.

Assays:
Arthrodermataceae [1] = test: Antifungal activity against dermatophytes at 28 degC after 48 to 96 hrs by broth microdilution test
Candida albicans [2] = test: Antifungal activity against Candida albicans ATCC 10261 at 35 degC after 48 to 96 hrs by broth microdilution test; type: functional
In short: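 Minimal fungicidal concentration for Candida. […] MFC is the lowest concentration allowing fewer than two colonies (99% killing).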

Arthrodermataceae [3] = test: Antifungal activity against dermatophytes at 28 degC after 7 days by broth microdilution test; type: functional; conditions: 168 h
In short: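 Ten clinical isolates (two M. canis, five M. gypseum, three T. mentagrophytes) tested by NCCLS M38-A broth microdilution in MOPS-buffered RPMI 1640, pH 7.0, over 0.25–128 µg/mL. Conidial/hyphal suspension from PDA slants (28 °C, 7 days) adjusted to 65–70% transmittance at OD530, then diluted 1:50.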

Arthrodermataceae [4] = test: Antifungal activity against dermatophytes at 28 degC after 5 days by broth microdilution test; conditions: for MFC: Arthrodermataceae
Candida parapsilosis = test: Antifungal activity against Candida parapsilosis ATCC 22019 at 35 degC after 48 hrs by broth microdilution test; type: functional
In short: (§1)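 Broth microdilution per NCCLS M27-A2. Stocks in 100% DMSO, diluted in RPMI 1640 with 0.165 M MOPS at pH 7.0; final range 0.25–128 µg/mL. Inoculum 1000–5000 cells/mL from SDA subcultures. […] C. parapsilosis ATCC22019 served as QC strain.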

Candida albicans [5] = test: Antifungal activity against Candida albicans ATCC 10261 at 35 degC after 48 hrs by broth microdilution test; type: functional
In short: as §1

[6] = Candida albicans, ATCC 10261, read-out: MFC
[7] = Lodderomyces parapsilosis, ATCC 22019, 48 h, read-out: MFC
[8] = Lodderomyces parapsilosis, ATCC 22019, 48 h, read-out: MIC
[9] = Candida albicans, ATCC 10261, 48 h, read-out: MIC
[10] = Candida albicans, ATCC 10261, 48 h, read-out: MIC50
[11] = Candida albicans, ATCC 10261, 48 h, read-out: MIC90

| Compound | MFC50 (Arthrodermataceae [1]) [µg/mL] | MFC50 (Candida albicans [2]) [µg/mL] | MFC90 (Candida albicans [2]) [µg/mL] | MFC (Candida albicans [2]; [6]) [µg/mL] | MIC (Arthrodermataceae [3]) [µg/mL] | MIC50 (Arthrodermataceae [3]) [µg/mL] | MIC90 (Arthrodermataceae [3]) [µg/mL] | MFC90 (Arthrodermataceae [4]) [µg/mL] | MFC (Arthrodermataceae [4]) [µg/mL] | MFC (Candida parapsilosis; [7]) [µg/mL] | MIC (Candida parapsilosis; [8]) [µg/mL] | MIC (Candida albicans [5]; [9]) [µg/mL] | MIC50 (Candida albicans [5]; [10]) [µg/mL] | MIC90 (Candida albicans [5]; [11]) [µg/mL] | MFC (Candida albicans [2]) [µg/mL] | MFC (Candida parapsilosis) [µg/mL] | MIC (Candida parapsilosis) [µg/mL] | MIC (Candida albicans [5]) [µg/mL] | MIC90 (Candida albicans [5]) [µg/mL] | MIC50 (Candida albicans [5]) [µg/mL] |
| --- | --- | --- | --- | --- | --- | --- | --- | --- | --- | --- | --- | --- | --- | --- | --- | --- | --- | --- | --- | --- |
| Clc1ccc(C(CCn2ccnc2)OCc2ccc(Cl)cc2Cl)cc1 (stereo unspecified) | 16 (≈ 40.4 µM) | 64 (≈ 162 µM) | 64 (≈ 162 µM) | 62 (≈ 157 µM) | 7 (≈ 17.7 µM) | 8 (≈ 20.2 µM) | 8 (≈ 20.2 µM) | 16 (≈ 40.4 µM) | 17.3 (≈ 43.7 µM) | 32 (≈ 80.9 µM) | 4 (≈ 10.1 µM) | 60.2 (≈ 152 µM) | 64 (≈ 162 µM) | 64 (≈ 162 µM) |  |  |  |  |  |  |
| Cc1ccc(OC(CCn2ccnc2)c2ccccc2)cc1 (single isomer, unassigned; (+)) |  |  |  |  |  |  |  |  |  |  |  |  |  |  | 14.9 (≈ 51 µM) | 8 (≈ 27.4 µM) | 1 (≈ 3.42 µM) | 6.5 (≈ 22.2 µM) | 8 (≈ 27.4 µM) |  |
| Cc1ccc(OC(CCCCn2ccnc2)c2ccc(Cl)cc2)cc1 (stereo unspecified) |  | 32 (≈ 90.2 µM) | 32 (≈ 90.2 µM) | 32 (≈ 90.2 µM) |  |  |  |  |  | 8 (≈ 22.5 µM) | 8 (≈ 22.5 µM) | 32 (≈ 90.2 µM) | 32 (≈ 90.2 µM) | 32 (≈ 90.2 µM) |  |  |  |  |  |  |
| Cc1ccc(OC(CCn2ccnc2)c2ccccc2)cc1 (single isomer, unassigned; (-)) |  | 64 (≈ 219 µM) | 64 (≈ 219 µM) |  |  |  |  |  |  |  |  |  |  |  | 51.4 (≈ 176 µM) |  | 2 (≈ 6.84 µM) | 28.3 (≈ 96.8 µM) | 64 (≈ 219 µM) | 16 (≈ 54.7 µM) |
| Clc1ccc(OC(CCn2ccnc2)c2ccccc2)c(Cl)c1 (stereo in doubt; (+)-14a) |  |  | 8 (≈ 23 µM) |  |  |  |  |  |  |  |  |  |  |  | 7.4 (≈ 21.3 µM) | 4 (≈ 11.5 µM) | 0.5 (≈ 1.44 µM) | 3.2 (≈ 9.22 µM) | 4 (≈ 11.5 µM) | 4 (≈ 11.5 µM) |
| Clc1ccc(OC(CCn2ccnc2)c2ccccc2)c(Cl)c1 (single isomer, unassigned; (-)) |  | 32 (≈ 92.2 µM) | 32 (≈ 92.2 µM) |  |  |  |  |  |  |  |  |  |  |  | 28.6 (≈ 82.4 µM) | 8 (≈ 23 µM) | 1 (≈ 2.88 µM) | 11.8 (≈ 34 µM) | 16 (≈ 46.1 µM) |  |
| Clc1ccc(C(OCCn2ccnc2)c2ccc(Cl)cc2Cl)cc1.O=[N+]([O-])O (stereo unspecified) |  | 128 | 256 | 145 |  |  |  |  |  | 32 | 16 | 34.4 | 32 | 64 |  |  |  |  |  |  |
| CNCCC(Oc1ccc(C(F)(F)F)cc1)c1ccccc1 (stereo unspecified) [FLUOXETINE] | 64 (≈ 207 µM) |  |  |  | 45 (≈ 145 µM) | 32 (≈ 103 µM) | 64 (≈ 207 µM) | 64 (≈ 207 µM) | 64 (≈ 207 µM) |  |  |  |  |  |  |  |  |  |  |  |
| Cc1ccc(C(CCn2ccnc2)Oc2ccccc2)cc1 (stereo unspecified) |  | 32 (≈ 109 µM) | 64 (≈ 219 µM) | 38.4 (≈ 131 µM) |  |  |  |  |  | 32 (≈ 109 µM) | 4 (≈ 13.7 µM) | 20.3 (≈ 69.4 µM) | 16 (≈ 54.7 µM) | 32 (≈ 109 µM) |  |  |  |  |  |  |
| Cc1ccc(C(CCn2ccnc2)Oc2ccc(C(C)C)cc2)cc1 (stereo unspecified) |  | 32 (≈ 95.7 µM) | 64 (≈ 191 µM) | 32 (≈ 95.7 µM) |  |  |  |  |  | 16 (≈ 47.8 µM) | 2 (≈ 5.98 µM) | 16.6 (≈ 49.6 µM) | 16 (≈ 47.8 µM) | 32 (≈ 95.7 µM) |  |  |  |  |  |  |
| OC(CCn1ccnc1)(c1ccccc1)c1ccccc1 |  | 128 (≈ 460 µM) | 128 (≈ 460 µM) | 128 (≈ 460 µM) |  |  |  |  |  | 64 (≈ 230 µM) | 32 (≈ 115 µM) | 114 (≈ 410 µM) | 128 (≈ 460 µM) | 128 (≈ 460 µM) |  |  |  |  |  |  |
